Sampled rows, rich in hits. Any-hit rate of the full collection: about 1.6%.
Vif imaging: blocks HIV Vif function. HEK293T cells, Vif self-association by quenched fluorescence, imaging, 24 h. inhibition, % at 7.49 µM. 0.35% of 340,000 active. AID 602346; in the data active means inhibition above about 50%, passing the limit was not always enough; inconclusive means no clear call, values can overlap the other calls; inactive means below about 31%
H9c2 TAG inh: inhibitors of triacylglycerol accumulation. H9c2 cells, Nile Red lipid (TAG) fluorescence; cells loaded with 200 µM oleic acid. inhibition, % at 12.5 µM. 0.66% of 230,000 active;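 active means pattern-corrected inhibition of lipid staining of at least 50% with the nuclear-stain viability signal not falling by more than 50%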;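 further: 0% = DMSO wells and 100% = triacsin C control wells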
SR-BI HDL uptake: mouse SR-BI HDL lipid transfer inhibition; inhibition, % at 12.5 µM; 0.96% of 320,000 active; AID 488896; ldlA[mSR-BI] CHO cells, DiI-HDL uptake fluorescence, 3 h; Q61009;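 active means mean replicate inhibition of at least 70% and a set share of replicates each scoring 70 or more; inconclusive means meets just one of the two criteria; inactive means fails both criteria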;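 further: 0% = median of neutral control wells and 100% = median of positive control wells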
Target sequence (Q61009 whole entry, looked up): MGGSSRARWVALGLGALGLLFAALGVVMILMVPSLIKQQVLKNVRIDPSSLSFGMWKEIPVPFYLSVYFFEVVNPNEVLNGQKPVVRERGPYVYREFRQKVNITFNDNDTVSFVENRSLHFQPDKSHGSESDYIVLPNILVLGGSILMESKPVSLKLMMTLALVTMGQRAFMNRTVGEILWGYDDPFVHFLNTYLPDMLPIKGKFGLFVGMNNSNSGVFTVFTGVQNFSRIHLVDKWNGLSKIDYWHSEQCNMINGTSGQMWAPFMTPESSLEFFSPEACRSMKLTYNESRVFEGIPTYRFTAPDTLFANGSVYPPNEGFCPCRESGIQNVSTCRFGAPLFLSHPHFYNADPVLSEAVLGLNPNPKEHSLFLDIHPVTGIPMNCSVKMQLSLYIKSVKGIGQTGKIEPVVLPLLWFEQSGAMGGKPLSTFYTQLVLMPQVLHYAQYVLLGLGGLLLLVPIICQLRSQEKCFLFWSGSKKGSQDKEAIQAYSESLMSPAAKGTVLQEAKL
A1 inh: inhibitors of the anti-apoptotic protein A1, read as caspase activation. MEF A1-2A-BIM cells, Caspase-Glo 3/7 luminescence, 3 h; percent of clofoctol response, vehicle zero. caspase activation, % (concentration not given with the values). 0.066% of 330,000 active. AID 2462;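 active means over half of replicate activation scores above 10%, or exactly half above 10 with the replicate mean above 10; inconclusive means replicate mean below 10 yet half the replicates above 10; inactive means over half of replicates below 10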
SR-BI DiI-HDL act: SR-BI HDL lipid transfer activation; activation, % at 12.5 µM; 0.096% of 320,000 active; CHO ldlA[mSR-BI] cells, DiI-HDL uptake fluorescence, 3 h; 100 = double the neutral-control signal; AID 504775;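 active means mean replicate activation of at least 60% and every replicate at or above 60%; inconclusive means mean or all-replicate condition met, but not both; inactive means mean below 60% and not all replicates reaching 60%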;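 further: 0% = median plate neutral-control signal and 100% = twice that signal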
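Material: SR-BI-overexpressing, LDLR-lacking CHO cells; schedule: compound exposure 3 h, 37 °C; reagent: DiI-labelled HDL at 10 µg/mL final; technique: bottom-read fluorescence, 550/595 nm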
* = called active by the depositor; ? = inconclusive; / = no result given.

SMILES	Vif imaging	H9c2 TAG inh	SR-BI HDL uptake	A1 inh	SR-BI DiI-HDL act
NC(=O)c1ccc[n+](CC(=O)c2cccc([N+](=O)[O-])c2)c1	-7	/	-24	2	24
CCOc1ccc2nc(NC(=O)c3ccccn3)sc2c1	-5	51*	/	-7	/
CCCCCCCOC(=O)C[N+](C)(C)CCOC1CC2CCC1(C)C2(C)C (configuration not stated)	-5	34	-69	/	69*
C#CCOCCOCCOCCNc1nc(N2CCN(C(=O)[C@H]([C@@H](C)CC)n3cc([C@@H](N)CO)nn3)CC2)nc(N2CCN(C(=O)[C@H](CCCCN)n3cc([C@@H](N)CC(C)C)nn3)CC2)n1	/	/	/	1	/
Cc1ccc(Nc2nnc(SCC(=O)NCCN3C(=O)CSC3=O)s2)cc1C	-2	24	10	-7	-10
Cc1cc([N+](=O)[O-])ccc1NC(=O)CCC(=O)N1CCCCCC1	/	9	3	0	-3
C=CCc1c(C)nc(C)nc1N/N=C/c1ccccc1	-1	-4	4	0	-4
O=C(Nc1cccc(C(F)(F)F)c1)c1csc([C@H]2C[C@H](O)[C@@H](CO)O2)n1	/	-22	/	/	/
O=C(O)/C=C/c1ccccc1Oc1ccccc1	-6	-3	10	0	-10
C[C@H](CO)N1C[C@H](C)[C@@H](CN(C)S(=O)(=O)c2ccccc2F)Oc2ncc(Br)cc2C1=O	-9	22	/	/	/
O=C(OCC(=O)N1CCN(c2ccccc2)CC1)c1ccc[n+]([O-])c1	4	21	-3	0	3
Cc1cc(-c2ccccc2)nc(N/N=C/c2ccc(N(C)C)cc2)n1	-15	-5	40	0	-40
CCC(=O)c1ccc(OCCn2cnc3ccccc32)cc1	-13	-20	-3	1	3
O=C(CN(Cc1ccco1)C(=O)c1ccc(Cl)cc1)Nc1c(Cl)cc(Cl)cc1Cl	/	/	53	0	-53
COc1ccc(-c2sc3ccccc3c2/C=C/c2ccc(N)cc2)cc1	12	-8	40	1	-40
COc1ccccc1C1=NOC(COc2ccc3c(C)cc(=O)oc3c2)C1 (configuration not stated)	7	59*	6	2	-6
Cc1nc2c(sc3nc4c(cc32)COC(C)(C)C4)c(=O)n1CC(=O)NCc1ccco1	-6	/	-1	-2	1
COc1ccc(C2/C(=C(/O)c3ccc(Br)cc3)C(=O)C(=O)N2C)cc1 (configuration not stated)	-4	/	-26	-1	26
CCOc1ncccc1C(=O)OCc1ccccc1	51*	/	-6	-1	6
CNS(=O)(=O)c1cccc(C(=O)OCC(=O)Nc2ccc3ccccc3c2)c1	-12	0	0	0	0
COc1cc(NC(=S)NCCc2c[nH]c3ccccc23)c(OC)cc1Cl	3	3	73*	-1	-73
CC(NCCCOc1cccc2ccccc12)c1ccccc1 (configuration not stated)	-16	29	-18	0	18
NC(=S)N/N=C1/CCSc2ccc3ccccc3c21	5	7	79*	-1	-79
CCc1ccc(N2C(=O)c3cc(N4CCOCC4)c([N+](=O)[O-])cc3C2=O)cc1	/	/	/	1	/
Clc1nc(Cl)nc(-c2cn(-c3ccccc3)c3ccccc23)n1	/	/	/	1	/
SMILES	Vif imaging	H9c2 TAG inh	SR-BI HDL uptake	A1 inh	SR-BI DiI-HDL act
COc1ccc(/C=C/C(=O)NC(=S)NCCc2ccc(OC)c(OC)c2)cc1	70*	/	83*	7.2*	-83
Cc1cc(C)c(C)c(N=Nc2nc3ccccc3n2C)c1C	-4	16	79*	-2	-79
CSc1cccc(NC(=O)/C=C/c2ccccc2)c1	0	13	73*	-4	-58
N#CC(C#N)=CC1=C2OC(c3ccccc3)=CC(c3ccccc3)=C2CCC1	-3	/	116*	0	-116
Cc1ccc(N=Nc2ccc(O)c3ncccc23)cc1	-5	87*	38	-1	-38
COc1ccc(N(CC(=O)NC2CC2)S(=O)(=O)c2ccccc2)cc1	0	/	2	0	-2
CCn1c(=NC(=O)c2cccc(N3C(=O)CCC3=O)c2)sc2c(OC)ccc(OC)c21	15	-2	91*	0	-91
O=C1C=C(c2cc(C(F)(F)F)cc(C(F)(F)F)c2)C[C@@H](c2ccc(Cl)cc2)C1	-4	-12	74*	-1	-74
CN(C)/C=C(/C#N)C(=O)c1cccc(Oc2ccc(C(C)(C)C)cc2)c1	-13	16	71*	-4	-71
C=C(C)CSc1nc2ncc(Cl)cc2[nH]1	69*	/	-5	0	5
Cc1onc(-c2ccccc2Cl)c1C(=O)Nc1sc2c(c1C(N)=O)CCC(C)C2 (configuration not stated)	43	15	73*	0	-73
COc1cccc2sc(Nc3nc(-c4ccncc4)cs3)nc12	-5	57*	80*	0	-80
COC(=O)c1ccc(OCC2c3cc(OC)c(OC)cc3CCN2C(=O)c2ccco2)cc1 (configuration not stated)	69*	/	36	-1	-36
COc1ccc(NC(=O)Nc2ccc3c(c2)OCO3)c(C)c1	2	-14	-19	1	19
COc1ccc(NC(=O)C(Sc2nnc3ccccn23)c2ccccc2)cc1Cl (configuration not stated)	-5	/	-82	0	82*
NC1=NC(=O)C(c2ccccc2)(c2ccccc2)S1	-11	-27	0	/	0
CS(=O)(=O)N1CCN(c2ccccc2NC(=O)c2cc3ccccc3o2)CC1	-6	/	75*	0	-75
O=C(Nc1cc2c3c(c1)C1CCCC1CN3CC1CCCC21)c1ccccc1 (configuration not stated)	26	-21	80*	1	-80
COCCNc1nc(SCC(=O)N2CCN(c3ccccc3OC)CC2)nc2ccccc12	1	/	72*	-1	-72
Nc1ccc(C(=O)NCCCSc2ccccc2)cc1[N+](=O)[O-]	-19	/	-4	1	4
CCOC(=O)c1c(C)[nH]c(C(=O)N/N=C\c2ccccc2O)c1C	-1	/	85*	-2	-85
CN(CC(=O)Nc1ccccc1Br)C(=O)c1cccc(S(=O)(=O)N2CCc3ccccc32)c1	4	1	82*	/	-82
CC1CCCCN1C(=O)CN1CCN(S(=O)(=O)c2ccc(Br)cc2Cl)CC1 (configuration not stated)	-3	8	25	1	-25
O=C(O)C1C(c2ccccc2)c2ccccc2C(O)C1CO (configuration not stated)	-17	-1	-5	/	5
O=C(Nc1nc(-c2ccc(Cl)cc2Cl)cs1)c1ccc(OCC2CCCO2)cc1 (configuration not stated)	6	24	-8	2	8
